From ChEMBL document CHEMBL1155082, “Chemo-enzymatic synthesis of a series of 2,4-syn-functionalized (S)-glutamate analogues: new insight into the structure-activity relation of ionotropic glutamate receptor subtypes 5, 6, and 7” (J Med Chem, 2008)

Tests used:
[1] = Displacement of [3H]AMPA from AMPA receptor in rat synaptosomes; format: subcellular, Brain
[2] = biological target: Glutamate NMDA receptor; test: Displacement of [3H]CGP 39653 from NMDA receptor in rat synaptosomes; format: subcellular, Brain
[3] = Displacement of [3H]KA from KA receptor in rat synaptosomes; format: subcellular, Brain
[4] = tested on: Escherichia coli; test: Activity at Escherichia coli JM103 aspartate aminotransferase relative to alpha-ketoglutarate
Outline: (§1)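 E. coli AAT purified from overexpressing JM103 carrying pUC119-aspC. Run at 25 °C in 0.1 M potassium phosphate pH 7.6 with 40 mM Asp, 0.2 mM NADH, 0.1-10 mM ketoacid substrate, 0.05 UI AAT and 2 UI malic dehydrogenase coupling. Rates taken from linear OD decay at 340 nm. Kinetic parameters and standard errors from Hanes-Woolf plot by least squares.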

[5] = tested on: Escherichia coli; test: Activity at Escherichia coli JM103 aspartate aminotransferase; outline: as §1
[6] = biological target: Metabotropic glutamate receptor 5 (Rattus norvegicus, UniProt P31424); test: Activity at rat mGluR5 expressed in HEK293 cells assessed as calcium mobilization by FLIPR; format: functional, cell-based
Metabotropic glutamate receptor 5, sequence (P31424 whole entry): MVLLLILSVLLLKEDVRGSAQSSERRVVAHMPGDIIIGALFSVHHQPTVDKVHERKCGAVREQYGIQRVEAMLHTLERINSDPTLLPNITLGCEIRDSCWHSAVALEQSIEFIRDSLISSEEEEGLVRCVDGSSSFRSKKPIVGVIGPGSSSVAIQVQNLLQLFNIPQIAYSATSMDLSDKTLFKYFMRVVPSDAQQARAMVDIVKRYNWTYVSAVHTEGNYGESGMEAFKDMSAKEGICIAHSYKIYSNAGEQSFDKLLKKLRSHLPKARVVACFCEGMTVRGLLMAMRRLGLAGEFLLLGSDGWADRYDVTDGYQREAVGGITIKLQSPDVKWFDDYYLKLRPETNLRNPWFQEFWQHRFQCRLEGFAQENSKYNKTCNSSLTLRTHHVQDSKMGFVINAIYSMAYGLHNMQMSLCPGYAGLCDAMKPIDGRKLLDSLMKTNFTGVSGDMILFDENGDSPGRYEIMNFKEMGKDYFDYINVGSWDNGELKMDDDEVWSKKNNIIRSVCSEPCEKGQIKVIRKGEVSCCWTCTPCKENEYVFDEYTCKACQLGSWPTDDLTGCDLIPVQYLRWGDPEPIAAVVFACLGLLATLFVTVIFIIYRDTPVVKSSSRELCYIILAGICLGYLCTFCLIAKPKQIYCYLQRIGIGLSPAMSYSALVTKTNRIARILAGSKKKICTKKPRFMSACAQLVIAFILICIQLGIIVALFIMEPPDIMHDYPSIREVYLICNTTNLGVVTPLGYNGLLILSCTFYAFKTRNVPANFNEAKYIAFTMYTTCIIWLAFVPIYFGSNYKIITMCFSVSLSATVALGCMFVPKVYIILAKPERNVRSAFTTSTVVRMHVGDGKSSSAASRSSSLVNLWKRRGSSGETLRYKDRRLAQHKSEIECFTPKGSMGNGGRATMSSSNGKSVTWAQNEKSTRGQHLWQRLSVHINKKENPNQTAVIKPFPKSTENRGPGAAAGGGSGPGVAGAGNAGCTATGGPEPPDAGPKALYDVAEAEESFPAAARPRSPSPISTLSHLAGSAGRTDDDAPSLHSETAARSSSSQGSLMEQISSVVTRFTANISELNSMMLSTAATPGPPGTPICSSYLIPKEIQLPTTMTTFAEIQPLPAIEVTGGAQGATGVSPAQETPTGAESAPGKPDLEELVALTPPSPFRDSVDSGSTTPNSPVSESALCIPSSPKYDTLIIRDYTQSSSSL
Outline: (§2)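 Rat receptor cDNA transiently transfected into HEK293 (Lipofectamine Plus), seeded 24 h later, assayed next day. Cells loaded with 3 µM Fluo-4/0.01% pluronic in HEPES-buffered HBSS pH 7.4 with BSA and 2.5 mM probenecid, 1 h, 37 °C. Glutamate at EC80 or EC10 added with compound. FLIPR read over 3 min at room temperature. Maximum fluorescence change fitted by Hill equation.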

[7] = biological target: T1, Metabotropic glutamate receptor 2 (Rattus norvegicus, UniProt P31421); test: Displacement of [3H][…] from rat mGluR2 expressed in CHO cells by SPA; format: cell-based
T1 sequence (P31421 whole entry): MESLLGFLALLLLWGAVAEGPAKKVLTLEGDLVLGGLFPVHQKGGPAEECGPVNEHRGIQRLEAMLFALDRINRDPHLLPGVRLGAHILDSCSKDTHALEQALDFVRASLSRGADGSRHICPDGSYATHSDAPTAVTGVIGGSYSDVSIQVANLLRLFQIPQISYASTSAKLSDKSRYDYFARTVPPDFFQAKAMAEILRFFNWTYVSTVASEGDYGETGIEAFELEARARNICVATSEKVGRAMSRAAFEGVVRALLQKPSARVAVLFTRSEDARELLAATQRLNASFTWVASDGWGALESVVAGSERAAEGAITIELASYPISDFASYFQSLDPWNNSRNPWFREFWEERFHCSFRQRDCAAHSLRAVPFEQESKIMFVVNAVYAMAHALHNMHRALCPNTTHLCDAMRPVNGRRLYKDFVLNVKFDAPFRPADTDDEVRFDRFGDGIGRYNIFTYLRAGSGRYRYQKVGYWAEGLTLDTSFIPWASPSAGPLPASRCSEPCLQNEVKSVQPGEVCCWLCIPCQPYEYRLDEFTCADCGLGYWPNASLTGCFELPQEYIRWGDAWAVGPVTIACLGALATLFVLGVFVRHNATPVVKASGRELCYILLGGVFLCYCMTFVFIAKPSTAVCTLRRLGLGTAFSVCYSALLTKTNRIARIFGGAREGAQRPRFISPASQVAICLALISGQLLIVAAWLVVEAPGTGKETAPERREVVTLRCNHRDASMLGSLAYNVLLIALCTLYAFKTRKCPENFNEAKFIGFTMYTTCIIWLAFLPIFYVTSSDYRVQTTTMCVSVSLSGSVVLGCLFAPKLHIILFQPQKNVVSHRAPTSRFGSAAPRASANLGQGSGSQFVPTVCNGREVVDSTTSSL
Outline: (§3)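 Membranes from transiently transfected CHO cells harvested 48 h post-transfection, protein by Bradford, stored at -80 °C. SPA binding at 10 µg protein/well in 50 mM Tris-HCl pH 7.0 with 2 mM MgCl2, 2 nM [3H]LY341495 and WGA-SPA beads. Incubated 45 min on ice, then overnight at 4 °C. Nonspecific binding with 10 µM LY341495. Ki by Cheng-Prusoff.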

[8] = biological target: Glutamate receptor ionotropic, kainate 1 (Rattus norvegicus, UniProt P22756); test: Displacement of [3H]SYM2081 from rat recombinant iGluR5
Glutamate receptor ionotropic, kainate 1, sequence (P22756 whole entry): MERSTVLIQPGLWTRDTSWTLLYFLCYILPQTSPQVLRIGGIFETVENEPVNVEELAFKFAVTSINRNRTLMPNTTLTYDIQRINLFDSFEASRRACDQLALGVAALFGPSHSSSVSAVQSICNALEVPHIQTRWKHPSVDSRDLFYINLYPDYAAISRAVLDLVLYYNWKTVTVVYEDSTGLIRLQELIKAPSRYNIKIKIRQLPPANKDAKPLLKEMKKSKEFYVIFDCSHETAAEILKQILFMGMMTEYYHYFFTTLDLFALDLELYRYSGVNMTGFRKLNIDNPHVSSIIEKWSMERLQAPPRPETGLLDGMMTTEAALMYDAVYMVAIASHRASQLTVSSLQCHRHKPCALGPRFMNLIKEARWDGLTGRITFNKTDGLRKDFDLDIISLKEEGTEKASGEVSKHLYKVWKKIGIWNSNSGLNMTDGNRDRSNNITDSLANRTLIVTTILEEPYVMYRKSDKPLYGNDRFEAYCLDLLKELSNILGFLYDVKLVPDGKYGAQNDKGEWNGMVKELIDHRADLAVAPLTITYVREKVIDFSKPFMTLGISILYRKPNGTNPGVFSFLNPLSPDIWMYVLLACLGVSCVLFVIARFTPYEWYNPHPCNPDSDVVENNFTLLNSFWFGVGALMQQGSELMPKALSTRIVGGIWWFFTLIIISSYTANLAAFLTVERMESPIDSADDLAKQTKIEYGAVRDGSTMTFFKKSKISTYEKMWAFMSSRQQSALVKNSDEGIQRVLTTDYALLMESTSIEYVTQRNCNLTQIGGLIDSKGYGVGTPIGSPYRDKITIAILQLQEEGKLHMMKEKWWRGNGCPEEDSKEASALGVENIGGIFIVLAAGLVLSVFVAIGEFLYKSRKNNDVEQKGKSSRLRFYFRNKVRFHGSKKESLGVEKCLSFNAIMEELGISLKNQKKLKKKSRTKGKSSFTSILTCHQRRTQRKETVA

[9] = biological target: Metabotropic glutamate receptor 3 (Rattus norvegicus, UniProt P31422); test: Displacement of [3H][…] from rat mGluR3 expressed in CHO cells by SPA; format: cell-based; outline: as §3
Metabotropic glutamate receptor 3, sequence (P31422 whole entry): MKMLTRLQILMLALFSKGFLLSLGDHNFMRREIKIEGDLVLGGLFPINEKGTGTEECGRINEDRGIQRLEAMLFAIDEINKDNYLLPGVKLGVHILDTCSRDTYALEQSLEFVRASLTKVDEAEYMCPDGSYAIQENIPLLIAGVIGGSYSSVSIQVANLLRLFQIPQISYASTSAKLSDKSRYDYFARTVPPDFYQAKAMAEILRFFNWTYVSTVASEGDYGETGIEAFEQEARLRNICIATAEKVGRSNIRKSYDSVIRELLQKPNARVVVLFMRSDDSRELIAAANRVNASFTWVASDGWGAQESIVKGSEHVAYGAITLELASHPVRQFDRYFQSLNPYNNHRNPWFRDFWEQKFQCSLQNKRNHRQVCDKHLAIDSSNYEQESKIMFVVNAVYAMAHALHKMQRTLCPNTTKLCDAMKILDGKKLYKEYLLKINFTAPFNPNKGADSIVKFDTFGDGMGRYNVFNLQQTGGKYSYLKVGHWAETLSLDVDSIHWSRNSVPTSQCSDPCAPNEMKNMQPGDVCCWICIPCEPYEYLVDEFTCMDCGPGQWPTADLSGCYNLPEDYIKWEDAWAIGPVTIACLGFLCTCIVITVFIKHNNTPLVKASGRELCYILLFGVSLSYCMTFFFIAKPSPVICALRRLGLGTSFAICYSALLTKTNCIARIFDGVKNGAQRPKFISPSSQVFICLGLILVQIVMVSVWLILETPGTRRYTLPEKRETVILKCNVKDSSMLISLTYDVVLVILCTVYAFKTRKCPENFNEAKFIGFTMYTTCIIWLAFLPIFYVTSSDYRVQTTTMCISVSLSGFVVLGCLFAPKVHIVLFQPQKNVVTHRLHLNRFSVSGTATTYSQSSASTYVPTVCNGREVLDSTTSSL

[10] = biological target: Metabotropic glutamate receptor 1 (Rattus norvegicus, UniProt P23385); test: Activity at rat mGluR1 expressed in HEK293 cells assessed as calcium mobilization by FLIPR; format: functional, cell-based; outline: as §2
[11] = biological target: T1, Metabotropic glutamate receptor 2; test: Activity at rat mGluR2 expressed in CHO cells assessed as calcium mobilization by FLIPR; format: functional, cell-based
Outline: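 Rat mGluR2 cDNA co-transfected 8:2 with C. elegans GR Qi3 chimera cDNA into CHO cells (Lipofectamine Plus, 10 µg DNA/~7×10^6 cells). Fluo-4 loading for 1 h at 37 °C. Stimulation with EC80 or EC10 glutamate plus compound. FLIPR maximum fluorescence change over 3 min at room temperature, baseline-subtracted, fitted by Hill equation.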

[12] = biological target: Glutamate receptor ionotropic, kainate 2 (Rattus norvegicus, UniProt P42260); test: Displacement of [3H]SYM2081 from rat recombinant iGluR6
[13] = biological target: Metabotropic glutamate receptor 4 (Homo sapiens, UniProt Q14833); test: Activity at mGluR4 assessed as calcium mobilization by FLIPR; format: functional
Metabotropic glutamate receptor 4, sequence (Q14833 whole entry): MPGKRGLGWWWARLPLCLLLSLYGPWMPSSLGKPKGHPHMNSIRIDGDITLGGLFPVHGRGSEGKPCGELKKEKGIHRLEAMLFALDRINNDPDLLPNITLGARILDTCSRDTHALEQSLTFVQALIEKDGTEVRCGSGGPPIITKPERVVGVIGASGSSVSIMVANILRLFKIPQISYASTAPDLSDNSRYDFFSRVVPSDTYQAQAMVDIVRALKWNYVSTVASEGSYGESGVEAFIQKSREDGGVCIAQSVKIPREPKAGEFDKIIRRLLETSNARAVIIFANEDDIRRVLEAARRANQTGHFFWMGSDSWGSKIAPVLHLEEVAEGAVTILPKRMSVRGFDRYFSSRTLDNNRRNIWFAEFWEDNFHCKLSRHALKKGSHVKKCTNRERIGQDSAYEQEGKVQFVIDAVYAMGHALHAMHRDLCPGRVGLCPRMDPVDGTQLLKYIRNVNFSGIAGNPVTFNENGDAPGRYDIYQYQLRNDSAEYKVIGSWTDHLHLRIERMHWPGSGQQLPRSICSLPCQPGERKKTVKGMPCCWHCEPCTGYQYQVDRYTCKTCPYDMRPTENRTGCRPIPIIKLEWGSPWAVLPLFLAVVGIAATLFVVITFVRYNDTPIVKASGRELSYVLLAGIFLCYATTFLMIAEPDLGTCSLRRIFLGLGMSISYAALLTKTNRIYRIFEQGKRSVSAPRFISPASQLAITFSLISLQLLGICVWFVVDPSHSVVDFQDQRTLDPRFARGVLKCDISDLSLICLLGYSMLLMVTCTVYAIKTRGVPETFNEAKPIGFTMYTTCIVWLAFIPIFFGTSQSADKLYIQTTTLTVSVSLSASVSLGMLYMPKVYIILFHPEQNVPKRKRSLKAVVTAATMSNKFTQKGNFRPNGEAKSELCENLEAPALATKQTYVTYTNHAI

[14] = biological target: T2, Glutamate receptor ionotropic, kainate 4 (Rattus norvegicus, UniProt Q01812); test: Binding affinity to rat cloned KA1 receptor
T2 sequence (Q01812 whole entry): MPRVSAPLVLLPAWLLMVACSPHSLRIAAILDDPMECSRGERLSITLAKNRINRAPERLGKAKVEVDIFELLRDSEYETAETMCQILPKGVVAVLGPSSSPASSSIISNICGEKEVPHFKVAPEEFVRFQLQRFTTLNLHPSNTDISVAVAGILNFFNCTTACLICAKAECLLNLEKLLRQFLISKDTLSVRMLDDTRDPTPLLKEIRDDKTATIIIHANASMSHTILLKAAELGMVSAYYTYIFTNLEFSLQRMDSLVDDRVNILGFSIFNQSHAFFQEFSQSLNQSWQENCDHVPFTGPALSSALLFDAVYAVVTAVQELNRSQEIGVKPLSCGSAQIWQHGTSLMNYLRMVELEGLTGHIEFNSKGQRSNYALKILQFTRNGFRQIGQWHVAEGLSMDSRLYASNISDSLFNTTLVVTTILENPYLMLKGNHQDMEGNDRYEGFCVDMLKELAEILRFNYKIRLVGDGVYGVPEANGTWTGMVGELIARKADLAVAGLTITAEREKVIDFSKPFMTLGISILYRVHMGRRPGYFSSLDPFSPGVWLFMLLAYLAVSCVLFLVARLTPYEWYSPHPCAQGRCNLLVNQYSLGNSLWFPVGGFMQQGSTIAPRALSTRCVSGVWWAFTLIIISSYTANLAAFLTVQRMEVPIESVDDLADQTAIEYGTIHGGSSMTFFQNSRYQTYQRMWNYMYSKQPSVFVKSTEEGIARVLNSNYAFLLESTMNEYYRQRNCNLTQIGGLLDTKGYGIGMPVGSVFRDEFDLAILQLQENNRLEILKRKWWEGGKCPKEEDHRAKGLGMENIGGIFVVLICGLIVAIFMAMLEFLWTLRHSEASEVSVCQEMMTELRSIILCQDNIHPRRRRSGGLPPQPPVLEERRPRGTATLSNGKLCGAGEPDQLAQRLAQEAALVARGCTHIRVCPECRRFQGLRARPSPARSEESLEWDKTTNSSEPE

Row | Compound | IC50 [1] [µM] | Ki [2] [µM] | IC50 [3] [µM] | pIC50 [3] | Ki ([8]; read-out: Ki) [µM] | Ki ([12]; read-out: Ki) [µM] | further results
1 | N[C@@H](C[C@@H](CC(=O)O)C(=O)O)C(=O)O | > 100 | > 100 | 39 | 4.41 |  |  | 
2 | O=C(O)C(=O)CC(CO)C(=O)O (racemic) |  |  |  |  |  |  | kcat [4]: 1.6%; Km [5]: 4700 µM
3 | N[C@@H](Cn1oc(=O)[nH]c1=O)C(=O)O [QUISQUALATE] |  |  |  |  | 0.171 |  | 
4 | O=C(O)CC(CC(=O)C(=O)O)C(=O)O (racemic) |  |  |  |  |  |  | kcat [4]: 1.1%; Km [5]: 30100 µM
5 | O=C(O)C(=O)CC(COCc1ccccc1)C(=O)O (racemic) |  |  |  |  |  |  | kcat [4]: 11%; Km [5]: 90 µM
6 | N[C@@H](C[C@@H](COCc1ccccc1)C(=O)O)C(=O)O | > 100 | 26 | 12 | 4.93 |  |  | 
7 | COC(=O)CCC(CC(=O)C(=O)O)C(=O)O (racemic) |  |  |  |  |  |  | kcat [4]: 33.6%; Km [5]: 610 µM
8 | COC(=O)CC(CC(=O)C(=O)O)C(=O)O (racemic) |  |  |  |  |  |  | kcat [4]: 41%; Km [5]: 1800 µM
9 | C[C@H](C[C@H](N)C(=O)O)C(=O)O [2S,4R-4-METHYLGLUTAMATE] |  |  |  |  |  | 0.017 | 
10 | C=C(C)[C@H]1CN[C@H](C(=O)O)[C@H]1CC(=O)O [KAINIC ACID] |  |  |  |  |  |  | Ki [14]: 0.0047 µM
11 | C/C(=C\C=C\[C@@H](C)C(=O)O)[C@H]1CN[C@H](C(=O)O)[C@H]1CC(=O)O [DOMORIC ACID] |  |  |  |  | 0.00111 | 0.00604 | Ki [14]: 0.04 µM; Ki ([8]; read-out: pKi (converted)): 0.00107 µM; Ki ([12]; read-out: pKi (converted)): 0.00575 µM
12 | N[C@@H](C[C@@H](CCC(=O)NCc1ccccc1)C(=O)O)C(=O)O | > 100 | 72 | > 100 |  | 0.138 | > 100 | 

The next lines start with results.

Row | IC50 [1] [µM] | Ki [2] [µM] | IC50 [3] [µM] | pIC50 [3] | Ki ([8]; read-out: Ki) [µM] | Ki ([12]; read-out: Ki) [µM] | Compound | further results
13 | > 100 | 52 | > 100 |  |  |  | N[C@@H](C[C@@H](CCC(=O)O)C(=O)O)C(=O)O | 
14 | 74 | > 100 | 41 | 4.39 | 0.641 | 10.6 | CCNC(=O)CC[C@H](C[C@H](N)C(=O)O)C(=O)O | pIC50 [1]: 4.13; EC50 [6]: > 100 µM; Ki [7]: > 1000 µM; Ki [9]: > 1000 µM; EC50 [10]: > 100 µM; EC50 [11]: > 100 µM; Ki ([12]; read-out: pKi (converted)): 10.2 µM; EC50 [13]: > 100 µM
15 | 32 | > 100 | 29 | 4.54 | 0.00381 | 0.123 | CNC(=O)CC[C@H](C[C@H](N)C(=O)O)C(=O)O | pIC50 [1]: 4.51; EC50 [6]: > 100 µM; Ki [7]: > 1000 µM; Ki [9]: > 1000 µM; EC50 [10]: > 100 µM; EC50 [11]: > 100 µM; Ki ([12]; read-out: pKi (converted)): 0.12 µM; EC50 [13]: > 100 µM
16 | 25 | > 100 | 16 | 4.8 | 0.00745 | 9.66 | NC(=O)CC[C@H](C[C@H](N)C(=O)O)C(=O)O | pIC50 [1]: 4.6; EC50 [6]: > 100 µM; Ki [7]: > 1000 µM; Ki [9]: > 1000 µM; EC50 [10]: > 100 µM; EC50 [11]: > 100 µM; EC50 [13]: > 100 µM
17 | 44 | 15 | 0.24 | 6.62 |  |  | N[C@@H](C[C@@H](CO)C(=O)O)C(=O)O | pIC50 [1]: 4.35
18 | 31 | > 100 | 7.9 | 5.1 | 0.0428 | 6.67 | COC(=O)CC[C@H](C[C@H](N)C(=O)O)C(=O)O | pIC50 [1]: 4.51; EC50 [6]: > 100 µM; Ki [7]: > 1000 µM; Ki ([8]; read-out: pKi (converted)): 0.0417 µM; Ki [9]: > 1000 µM; EC50 [10]: > 100 µM; EC50 [11]: > 100 µM; Ki ([12]; read-out: pKi (converted)): 6.17 µM; EC50 [13]: > 100 µM
